Each structure is given as a SMILES string. Activity calls are given as the source filed them. No cut-off for these calls is given here.

Consider six molecules from ChEMBL document CHEMBL1144233 (Bioorg Med Chem Lett, 2008).

Assay [1] addresses T1, Metabotropic glutamate receptor 4 (Homo sapiens, UniProt Q14833). The assay is described as follows: Activity at human mGluR4 expressed in CHO cells assessed as fold potentiation of glutamate-induced calcium flux at 30 uM by fluorescence assay relative to control. (Calcium flux is commonly read through the fluorescence of an indicator in the cells.)
Target sequence in this assay (Q14833 whole entry, looked up): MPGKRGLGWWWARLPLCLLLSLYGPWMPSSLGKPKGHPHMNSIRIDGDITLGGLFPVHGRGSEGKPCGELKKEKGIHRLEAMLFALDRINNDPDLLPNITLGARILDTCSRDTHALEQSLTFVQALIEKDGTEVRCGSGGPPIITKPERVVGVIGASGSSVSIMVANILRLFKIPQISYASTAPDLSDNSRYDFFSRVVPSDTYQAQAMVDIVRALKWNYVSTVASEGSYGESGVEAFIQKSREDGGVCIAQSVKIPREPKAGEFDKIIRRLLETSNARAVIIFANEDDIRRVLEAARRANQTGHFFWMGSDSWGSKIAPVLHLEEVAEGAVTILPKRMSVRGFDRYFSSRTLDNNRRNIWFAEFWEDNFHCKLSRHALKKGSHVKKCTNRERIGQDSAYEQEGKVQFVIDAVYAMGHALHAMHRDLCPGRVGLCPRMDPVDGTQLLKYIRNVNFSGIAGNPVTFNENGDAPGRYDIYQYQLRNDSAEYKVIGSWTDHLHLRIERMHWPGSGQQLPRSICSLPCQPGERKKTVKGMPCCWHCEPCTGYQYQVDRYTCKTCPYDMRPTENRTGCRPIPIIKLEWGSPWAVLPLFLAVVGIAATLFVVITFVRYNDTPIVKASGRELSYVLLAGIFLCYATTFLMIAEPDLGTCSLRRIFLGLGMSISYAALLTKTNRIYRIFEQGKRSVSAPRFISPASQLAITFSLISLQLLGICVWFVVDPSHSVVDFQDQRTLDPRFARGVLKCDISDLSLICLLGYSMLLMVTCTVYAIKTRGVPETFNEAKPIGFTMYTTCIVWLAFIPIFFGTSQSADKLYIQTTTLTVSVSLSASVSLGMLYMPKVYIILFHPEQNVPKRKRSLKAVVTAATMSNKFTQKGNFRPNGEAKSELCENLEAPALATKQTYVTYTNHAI
Assay [2] deals with Metabotropic glutamate receptor 1 (Rattus norvegicus, UniProt P23385). The assay is described as follows: (§1) Antagonist activity at rat mGluR1 expressed in Syrian golden hamster BHK cells assessed as […] of glutamate-induced calcium flux by fluorescence assay. It counts as functional, cell-based.
Sequence of Metabotropic glutamate receptor 1 (P23385 whole entry): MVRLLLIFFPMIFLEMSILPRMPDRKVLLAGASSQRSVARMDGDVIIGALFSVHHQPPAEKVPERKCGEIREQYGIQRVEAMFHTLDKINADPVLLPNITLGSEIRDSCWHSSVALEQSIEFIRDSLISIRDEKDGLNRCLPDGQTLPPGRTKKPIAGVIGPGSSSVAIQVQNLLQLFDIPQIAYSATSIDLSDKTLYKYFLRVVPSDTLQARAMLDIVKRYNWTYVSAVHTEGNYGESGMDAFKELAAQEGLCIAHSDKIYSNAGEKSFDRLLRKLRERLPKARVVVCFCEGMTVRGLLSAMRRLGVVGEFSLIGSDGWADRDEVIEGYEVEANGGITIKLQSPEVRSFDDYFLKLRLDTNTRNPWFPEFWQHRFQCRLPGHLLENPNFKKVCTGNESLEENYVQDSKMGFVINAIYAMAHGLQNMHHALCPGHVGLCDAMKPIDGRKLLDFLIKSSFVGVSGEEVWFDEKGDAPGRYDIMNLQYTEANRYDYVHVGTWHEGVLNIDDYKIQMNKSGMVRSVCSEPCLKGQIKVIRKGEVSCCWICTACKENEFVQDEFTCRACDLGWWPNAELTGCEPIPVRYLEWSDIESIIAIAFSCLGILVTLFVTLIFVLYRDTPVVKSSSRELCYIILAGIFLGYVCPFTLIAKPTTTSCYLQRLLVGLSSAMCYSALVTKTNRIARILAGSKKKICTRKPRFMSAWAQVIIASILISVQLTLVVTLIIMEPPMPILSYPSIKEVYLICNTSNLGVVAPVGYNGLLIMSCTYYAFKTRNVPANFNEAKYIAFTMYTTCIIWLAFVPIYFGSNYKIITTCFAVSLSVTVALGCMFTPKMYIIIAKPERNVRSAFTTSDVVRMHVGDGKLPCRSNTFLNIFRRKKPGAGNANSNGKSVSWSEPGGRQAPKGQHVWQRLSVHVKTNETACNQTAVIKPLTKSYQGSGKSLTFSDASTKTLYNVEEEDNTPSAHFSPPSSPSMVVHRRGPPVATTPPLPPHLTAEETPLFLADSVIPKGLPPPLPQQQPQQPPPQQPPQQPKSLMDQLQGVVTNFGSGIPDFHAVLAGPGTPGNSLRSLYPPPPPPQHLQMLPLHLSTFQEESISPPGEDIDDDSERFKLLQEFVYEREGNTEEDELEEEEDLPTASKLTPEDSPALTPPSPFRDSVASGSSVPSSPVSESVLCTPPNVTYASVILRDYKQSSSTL
Assay [3] has as its target T1, Metabotropic glutamate receptor 4. Briefly: Activity at human mGluR4 expressed in CHO coexpressing Gqi5 assessed as potentiation of glutamate-induced calcium flux by fluorescence assay. It counts as functional. The method, boiled down:
(§2)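 CHO cells stably co-expressing human mGluR4 and chimeric Gqi5, plated 30,000 cells/well in assay medium (DMEM, 10% dialyzed FBS, 20 mM HEPES) and grown overnight at 37 °C, 5% CO₂. Loaded with 1 µM Fluo-4AM in HBSS/20 mM HEPES/2.5 mM probenecid for 45 min at 37 °C.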
Target sequence in this assay (Q14833 whole entry): as the sequence (Q14833 whole entry, looked up) above

Assay [4] has the same target. Briefly: Activity at human mGluR4 expressed in CHO coexpressing Gqi5 assessed as potentiation of calcium flux by fluorescence assay in absence of glutamate. It counts as functional. The method, boiled down:
as §2
Target sequence in this assay (Q14833 whole entry): as the sequence (Q14833 whole entry, looked up) above

For assay [5], the target named is Metabotropic glutamate receptor 1 (Rattus norvegicus) (UniProt P23385). The description is as §1. It counts as functional, cell-based. Also noted: scale not given: the % may be the effect or the level left.
Sequence of Metabotropic glutamate receptor 1 (Rattus norvegicus) (P23385 19-1199 limits assumed): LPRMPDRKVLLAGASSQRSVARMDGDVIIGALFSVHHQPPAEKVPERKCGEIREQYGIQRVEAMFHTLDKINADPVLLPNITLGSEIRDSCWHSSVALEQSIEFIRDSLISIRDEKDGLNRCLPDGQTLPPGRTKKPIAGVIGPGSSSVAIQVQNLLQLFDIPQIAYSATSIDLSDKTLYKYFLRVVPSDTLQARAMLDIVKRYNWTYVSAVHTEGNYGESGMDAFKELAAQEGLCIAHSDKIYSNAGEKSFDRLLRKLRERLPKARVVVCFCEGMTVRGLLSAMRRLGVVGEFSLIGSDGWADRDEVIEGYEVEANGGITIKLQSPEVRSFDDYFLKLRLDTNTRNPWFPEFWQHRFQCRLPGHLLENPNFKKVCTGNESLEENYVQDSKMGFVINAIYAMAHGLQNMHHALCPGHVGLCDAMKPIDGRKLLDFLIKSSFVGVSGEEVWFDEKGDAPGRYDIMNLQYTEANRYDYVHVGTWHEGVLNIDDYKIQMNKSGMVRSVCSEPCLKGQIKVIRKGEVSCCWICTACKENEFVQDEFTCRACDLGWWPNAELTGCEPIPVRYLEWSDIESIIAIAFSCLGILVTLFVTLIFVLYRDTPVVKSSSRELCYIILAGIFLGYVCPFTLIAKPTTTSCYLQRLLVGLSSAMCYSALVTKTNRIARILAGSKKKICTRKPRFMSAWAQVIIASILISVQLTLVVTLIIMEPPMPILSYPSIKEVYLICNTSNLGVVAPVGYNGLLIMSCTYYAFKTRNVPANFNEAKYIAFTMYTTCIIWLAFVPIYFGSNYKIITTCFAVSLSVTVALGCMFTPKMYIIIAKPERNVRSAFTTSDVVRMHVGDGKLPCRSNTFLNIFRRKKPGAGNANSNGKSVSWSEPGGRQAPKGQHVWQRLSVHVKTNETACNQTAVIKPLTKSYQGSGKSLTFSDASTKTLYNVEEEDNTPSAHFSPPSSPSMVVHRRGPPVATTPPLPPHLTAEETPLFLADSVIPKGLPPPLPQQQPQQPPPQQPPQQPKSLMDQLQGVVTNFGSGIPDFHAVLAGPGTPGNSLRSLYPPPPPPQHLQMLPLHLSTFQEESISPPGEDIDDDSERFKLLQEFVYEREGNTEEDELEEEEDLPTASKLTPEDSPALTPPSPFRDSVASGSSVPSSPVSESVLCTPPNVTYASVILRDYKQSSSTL

On to `CC1CCCN(c2ncnc3c2cnn3-c2ccccc2Cl)C1` (centres undefined), for which the fold change (FC) in assay [1] stood at 2.7.

For the molecule `Cc1ccc(-n2ncc3c(N4CCCC(C(F)(F)F)C4)ncnc32)c(C)c1` (centres undefined), the fold change (FC) in assay [1] was 9.9. As for `Cc1ccc(-n2ncc3c(N4CC(C)OC(C)C4)ncnc32)c(C)c1` (centres undefined), in assay [1], the fold change (FC) was determined as 3.5. As to `Cc1ccc(-n2ncc3c(N4CCCC(C)C4)ncnc32)c(C)c1` (centres undefined), the IC50 in assay [2] is 2.6 µM. In assay [3], the EC50 came to 4.6 µM. Besides, in assay [1], the fold change (FC) turned out to be 11.8. For the same molecule, in assay [4], the outcome was inactive. `O=C(Nc1ccccc1)[C@]12C[C@H]1/C(=N\O)c1ccccc1O2`: the Activity in assay [5] was 30%. `Cc1ccc(-n2ncc3c(N4CCC(n5c(=O)[nH]c6ccccc65)CC4)ncnc32)c(C)c1`: the fold change (FC) in assay [1] turned out to be 2.4.

The term IC50 denotes the concentration needed to halve the response being measured. The term EC50 denotes the concentration needed to bring the measured effect to its halfway point.
